# Test results published in ChEMBL document CHEMBL4622886, “Leucinostatins from Ophiocordyceps spp. and Purpureocillium spp. Demonstrate Selective Antiproliferative Effects in Cells Representing the Luminal Androgen Receptor Subtype of Triple Negative Breast Cancer” (2020).
# Calls of active or inactive are those of the source. The calls are words filed in the database; no cut-off is given here. Numbered stars: 1 amine (or outer) side, 2 acyl side, 3 side chain; on linkers, the order of the positions; unused ones are H or OH. Square brackets hold non-standard residues; d marks the D form. Peptide text beside a SMILES is read from it. * marks the point of attachment. X1 = CCC(=O)C[C@@H](O)C[C@@H](C)C[C@H](N[*:1])C(=O)[*:2]; X4 = CCCC[C@@H](O)C[C@@H](C)C[C@H](N[*:1])C(=O)[*:2]; X2 = CCC(=O)/C=C/C[C@@H](C)C[C@H](N[*:1])C(=O)[*:2]; X3 = CCC(=O)CCC[C@@H](C)C[C@H](N[*:1])C(=O)[*:2]; Hexenoyl(2E,4S-Me) = CC[C@H](C)/C=C/C(=O)*; Leu(3R-OH) = CC(C)[C@@H](O)[C@H](N)C(=O)O; NH((S)CH(Me)CH2NMe2) = C[C@@H](CN(C)C)N*; Pro(4S-Me) = C[C@@H]1CN[C@H](C(=O)O)C1; NH((S)CH(CH3)CH2NHMe) = CNC[C@H](C)N*; Aib = CC(C)(N)C(=O)O; βAla = NCCC(=O)O
# What was measured:
# [1] = system: HCC1937; test: Antiproliferative activity against human HCC1937 cells at >1 uM incubated for 48 hrs by sulforhodamine B assay; assay type: functional, cell-based
# Outline: (§1)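 Cells (RPMI-1640 with 5% FBS, 0.5% gentamicin; used within 4 months of thaw) were seeded at set densities, allowed to adhere, then treated 48 h with compound or DMSO vehicle. Cells were fixed and SRB-stained, with absorbance read at 560 nm. GI50 vs vehicle was taken by non-linear regression; three independent experiments, each in triplicate.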
# [2] = system: MDA-MB-453; test: Antiproliferative activity against human MDA-MB-453 cells at > 1 uM incubated for 48 hrs by sulforhodamine B assay; assay type: functional, cell-based
# Outline: (§2)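 IMEM with 5% FBS and 0.3% gentamicin; cells used within 4 months of thaw. After seeding at set densities and adhering, cells got compound or DMSO vehicle for 48 h, then were fixed and SRB-stained, with A560 read. GI50 (50% proliferation inhibition vs vehicle) came from non-linear regression of concentration-response curves; three independent experiments, each in triplicate.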
# [3] = system: MDA-MB-231; test: Antiproliferative activity against human MDA-MB-231 cells at > 1 uM incubated for 48 hrs by sulforhodamine B assay; assay type: functional, cell-based; outline: as §2
# [4] = system: SUM185PE; test: Antiproliferative activity against human SUM185PE cells incubated for 48 hrs by sulforhodamine B assay; assay type: functional; outline: as §2
# [5] = system: SUM185PE; test: Antiproliferative activity against human SUM185PE cells at 1 to 100 nM incubated for 48 hrs by sulforhodamine B assay; assay type: functional, cell-based; outline: as §2
# [6] = system: BT-549; test: Antiproliferative activity against human BT549 cells at >1 uM incubated for 48 hrs by sulforhodamine B assay; assay type: functional, cell-based; outline: as §1
# [7] = system: HCC1806; test: Antiproliferative activity against human HCC1806 cells up to 100 nM incubated for 48 hrs by sulforhodamine B assay; assay type: functional, cell-based; outline: as §1
# [8] = system: HCC1937; test: Antiproliferative activity against human HCC1937 cells up to 100 nM incubated for 48 hrs by sulforhodamine B assay; assay type: functional, cell-based; outline: as §1
# [9] = system: HCC1806; test: Antiproliferative activity against human HCC1806 cells at >1 uM incubated for 48 hrs by sulforhodamine B assay; assay type: functional, cell-based; outline: as §1
# [10] = system: MDA-MB-231; test: Antiproliferative activity against human MDA-MB-231 cells incubated for 48 hrs by sulforhodamine B assay; assay type: functional; conditions: MDA-MB-231, 48 h; outline: as §2
# [11] = system: MDA-MB-231; test: Antiproliferative activity against human MDA-MB-231 cells up to 100 nM incubated for 48 hrs by sulforhodamine B assay; assay type: functional, cell-based; outline: as §2
# [12] = system: BT-549; test: Antiproliferative activity against human BT549 cells up to 100 nM incubated for 48 hrs by sulforhodamine B assay; assay type: functional, cell-based; outline: as §1
# [13] = system: MDA-MB-453; test: Antiproliferative activity against human MDA-MB-453 cells at 1 to 100 nM incubated for 48 hrs by sulforhodamine B assay; assay type: functional, cell-based; outline: as §2
# [14] = system: MDA-MB-453; test: Antiproliferative activity against human MDA-MB-453 cells incubated for 48 hrs by sulforhodamine B assay; assay type: functional; conditions: MDA-MB-453, 48 h; outline: as §2
SMILES,Activity [1],Activity [2],Activity [3],GI50 [4] [nM],Activity [5],Activity [6],Activity [7],Activity [8],Activity [9],GI50 [10] [nM],Activity [11],Activity [12],Activity [13],GI50 [14] [nM]
"CC[C@H](C)/C=C/C(=O)N1C[C@@H](C)C[C@H]1C(=O)N[C@@H](CC(C)C)C(=O)N[C@H](C(=O)NC(C)(C)C(=O)N[C@@H](CC(C)C)C(=O)N[C@@H](CC(C)C)C(=O)NC(C)(C)C(=O)NC(C)(C)C(=O)NCCC(=O)N[C@@H](C)CNC)[C@H](O)C(C)C ({Hexenoyl(2E,4S-Me)}-[Pro(4S-Me)]L[Leu(3R-OH)][Aib]LL[Aib][Aib][βAla]-{NH((S)CH(CH3)CH2NHMe)})",Active,Active,Active,2,Active,Active,inactive,inactive,Active,> 100,inactive,inactive,Active,2.6
"CC[C@H](C)/C=C/C(=O)N1C[C@@H](C)C[C@H]1C(=O)N[C@@H](CC(C)C)C(=O)N[C@H](C(=O)NC(C)(C)C(=O)N[C@@H](CC(C)C)C(=O)N[C@@H](CC(C)C)C(=O)NC(C)(C)C(=O)NC(C)(C)C(=O)NCCC(=O)N[C@@H](C)CN(C)C)[C@H](O)C(C)C ({Hexenoyl(2E,4S-Me)}-[Pro(4S-Me)]L[Leu(3R-OH)][Aib]LL[Aib][Aib][βAla]-{NH((S)CH(Me)CH2NMe2)})",Active,Active,Active,1.4,Active,Active,inactive,inactive,Active,> 100,inactive,inactive,Active,2.3
"CCC(=O)C[C@@H](O)C[C@@H](C)C[C@H](NC(=O)[C@@H]1C[C@H](C)CN1C(=O)/C=C/[C@@H](C)CC)C(=O)N[C@H](C(=O)NC(C)(C)C(=O)N[C@@H](CC(C)C)C(=O)N[C@@H](CC(C)C)C(=O)NC(C)(C)C(=O)NC(C)(C)C(=O)NCCC(=O)N[C@@H](C)CN(C)C)[C@H](O)C(C)C ({Hexenoyl(2E,4S-Me)}-[Pro(4S-Me)][X1][Leu(3R-OH)][Aib]LL[Aib][Aib][βAla]-{NH((S)CH(Me)CH2NMe2)})",Active,Active,Active,–,Active,Active,inactive,inactive,Active,–,inactive,inactive,Active,–
"CCC(=O)/C=C/C[C@@H](C)C[C@H](NC(=O)[C@@H]1C[C@H](C)CN1C(=O)/C=C/[C@@H](C)CC)C(=O)N[C@H](C(=O)NC(C)(C)C(=O)N[C@@H](CC(C)C)C(=O)N[C@@H](CC(C)C)C(=O)NC(C)(C)C(=O)NC(C)(C)C(=O)NCCC(=O)N[C@@H](C)CNC)[C@H](O)C(C)C ({Hexenoyl(2E,4S-Me)}-[Pro(4S-Me)][X2][Leu(3R-OH)][Aib]LL[Aib][Aib][βAla]-{NH((S)CH(CH3)CH2NHMe)})",Active,Active,Active,2.2,Active,Active,inactive,inactive,Active,> 100,inactive,inactive,Active,4
"CCC(=O)CCC[C@@H](C)C[C@H](NC(=O)[C@@H]1C[C@H](C)CN1C(=O)/C=C/[C@@H](C)CC)C(=O)N[C@H](C(=O)NC(C)(C)C(=O)N[C@@H](CC(C)C)C(=O)N[C@@H](CC(C)C)C(=O)NC(C)(C)C(=O)NC(C)(C)C(=O)NCCC(=O)N[C@@H](C)CNC)[C@H](O)C(C)C ({Hexenoyl(2E,4S-Me)}-[Pro(4S-Me)][X3][Leu(3R-OH)][Aib]LL[Aib][Aib][βAla]-{NH((S)CH(CH3)CH2NHMe)})",Active,Active,Active,–,Active,Active,inactive,inactive,Active,> 100,inactive,inactive,Active,–
"CCC(=O)CCC[C@@H](C)C[C@H](NC(=O)[C@@H]1C[C@H](C)CN1C(=O)/C=C/[C@@H](C)CC)C(=O)N[C@H](C(=O)NC(C)(C)C(=O)N[C@@H](CC(C)C)C(=O)N[C@@H](CC(C)C)C(=O)NC(C)(C)C(=O)NC(C)(C)C(=O)NCCC(=O)N[C@@H](C)CN(C)C)[C@H](O)C(C)C ({Hexenoyl(2E,4S-Me)}-[Pro(4S-Me)][X3][Leu(3R-OH)][Aib]LL[Aib][Aib][βAla]-{NH((S)CH(Me)CH2NMe2)})",Active,Active,Active,–,Active,Active,inactive,inactive,Active,> 100,inactive,inactive,Active,–
"CCCC[C@@H](O)C[C@@H](C)C[C@H](NC(=O)[C@@H]1C[C@H](C)CN1C(=O)/C=C/[C@@H](C)CC)C(=O)N[C@H](C(=O)NC(C)(C)C(=O)N[C@@H](CC(C)C)C(=O)N[C@@H](CC(C)C)C(=O)NC(C)(C)C(=O)NC(C)(C)C(=O)NCCC(=O)N[C@@H](C)CNC)[C@H](O)C(C)C ({Hexenoyl(2E,4S-Me)}-[Pro(4S-Me)][X4][Leu(3R-OH)][Aib]LL[Aib][Aib][βAla]-{NH((S)CH(CH3)CH2NHMe)})",Active,Active,Active,–,Active,Active,inactive,inactive,Active,> 100,inactive,inactive,Active,–
"CCCC[C@@H](O)C[C@@H](C)C[C@H](NC(=O)[C@@H]1C[C@H](C)CN1C(=O)/C=C/[C@@H](C)CC)C(=O)N[C@H](C(=O)NC(C)(C)C(=O)N[C@@H](CC(C)C)C(=O)N[C@@H](CC(C)C)C(=O)NC(C)(C)C(=O)NC(C)(C)C(=O)NCCC(=O)N[C@@H](C)CN(C)C)[C@H](O)C(C)C ({Hexenoyl(2E,4S-Me)}-[Pro(4S-Me)][X4][Leu(3R-OH)][Aib]LL[Aib][Aib][βAla]-{NH((S)CH(Me)CH2NMe2)})",Active,Active,Active,–,Active,Active,inactive,inactive,Active,> 100,inactive,inactive,Active,–
